Experimental data taken from ChEMBL document CHEMBL4043132, “3-O-Substituted-3',4',5'-trimethoxyflavonols: Synthesis and cell-based evaluation as anti-prostate cancer agents” (Bioorg Med Chem, 2017).
pIC50: −log10 of the molar value.

Legend:
[1] = test system: PC-3; assay: Antiproliferative activity against human PC3 cells after 3 days by WST-1 assay; format: functional, cell-based; details: PC-3, 72 h
Method in brief: (§1)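 Cells from ATCC; PC-3 and LNCaP grown in RPMI-1640 and DU145 in EMEM, each with 10% FBS and 1% penicillin/streptomycin, 37 °C, 5% CO2. Seeded 3,200 cells/well and exposed for 3 days to at least five doses, with DMSO as vehicle control. WST-1 reagent added for 3 h at 37 °C, absorbance read at 430 nm. IC50 taken from a linear inhibition plot; mean ± SD of three independent experiments.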

[2] = test system: DU-145; assay: Antiproliferative activity against human DU145 cells after 3 days by WST-1 assay; format: functional, cell-based; details: DU-145, 72 h; method in brief: as §1
[3] = test system: LNCaP; assay: Antiproliferative activity against human LNCAP cells after 3 days by WST-1 assay; format: functional, cell-based; details: 72 h; method in brief: as §1
[4] = test system: PWR-1E; assay: Antiproliferative activity against human PWR-1E cells after 3 days by WST-1 assay; format: cell-based; details: 72 h
Method in brief: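 PWR-1E benign prostate epithelial cells grown in keratinocyte serum-free medium with bovine pituitary extract and recombinant human EGF. Seeded 3,200 cells/well and treated for 3 days at 37 °C, with DMSO as vehicle control. WST-1 reagent added for 3 h, absorbance read at 430 nm. IC50 from a linear inhibition plot over at least five doses; mean ± SD, n = 3.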

[5] = test system: PC-3; assay: Cell cycle arrest in human PC3 cells assessed as accumulation at G0/G1 phase at 10 uM after 16 hrs by propidium iodide staining-based flow cytometry (reference value: 34.1%); format: functional
[6] = test system: PC-3; assay: Cell cycle arrest in human PC3 cells assessed as accumulation at G0/G1 phase at 20 uM after 16 hrs by propidium iodide staining-based flow cytometry (reference value: 34.1%); format: functional
[7] = test system: PC-3; assay: Cell cycle arrest in human PC3 cells assessed as accumulation at G0/G1 phase at 10 uM after 24 hrs by propidium iodide staining-based flow cytometry (reference value: 37.5%); format: functional
[8] = test system: PC-3; assay: Cell cycle arrest in human PC3 cells assessed as accumulation at G0/G1 phase at 20 uM after 24 hrs by propidium iodide staining-based flow cytometry (reference value: 37.5%); format: functional
[9] = test system: PC-3; assay: Cell cycle arrest in human PC3 cells assessed as accumulation at S phase at 10 uM after 16 hrs by propidium iodide staining-based flow cytometry (reference value: 9.9%); format: functional
[10] = test system: PC-3; assay: Cell cycle arrest in human PC3 cells assessed as accumulation at S phase at 20 uM after 16 hrs by propidium iodide staining-based flow cytometry (reference value: 9.9%); format: functional
[11] = test system: PC-3; assay: Cell cycle arrest in human PC3 cells assessed as accumulation at S phase at 10 uM after 24 hrs by propidium iodide staining-based flow cytometry (reference value: 8.0%); format: functional
[12] = test system: PC-3; assay: Cell cycle arrest in human PC3 cells assessed as accumulation at S phase at 20 uM after 24 hrs by propidium iodide staining-based flow cytometry (reference value: 8.0%); format: functional
[13] = test system: PC-3; assay: Cell cycle arrest in human PC3 cells assessed as accumulation at G2/M phase at 10 uM after 16 hrs by propidium iodide staining-based flow cytometry (reference value: 32.3%); format: functional
[14] = test system: PC-3; assay: Cell cycle arrest in human PC3 cells assessed as accumulation at G2/M phase at 20 uM after 16 hrs by propidium iodide staining-based flow cytometry (reference value: 32.3%); format: functional
[15] = test system: PC-3; assay: Cell cycle arrest in human PC3 cells assessed as accumulation at G2/M phase at 10 uM after 24 hrs by propidium iodide staining-based flow cytometry (reference value: 27.8%); format: functional
[16] = test system: PC-3; assay: Cell cycle arrest in human PC3 cells assessed as accumulation at G2/M phase at 20 uM after 24 hrs by propidium iodide staining-based flow cytometry (reference value: 27.8%); format: functional
[17] = test system: PC-3; assay: Induction of apoptosis in human PC3 cells assessed as viable cells at 1 uM after 16 hrs by F2N12S and CYTOX AADvanced double staining-based flow cytometric analysis (reference value: 95%); format: functional; details: PC-3, 16 h, read-out: Activity
[18] = test system: PC-3; assay: Induction of apoptosis in human PC3 cells assessed as apoptotic cells at 1 uM after 16 hrs by F2N12S and CYTOX AADvanced double staining-based flow cytometric analysis (reference value: 2 to 3%); format: functional
[19] = test system: PC-3; assay: Induction of apoptosis in human PC3 cells assessed as necrotic cells at 1 uM after 16 hrs by F2N12S and CYTOX AADvanced double staining-based flow cytometric analysis (reference value: 2 to 3%); format: functional
[20] = test system: PC-3; assay: Induction of apoptosis in human PC3 cells assessed as viable cells at 5 uM after 16 hrs by F2N12S and CYTOX AADvanced double staining-based flow cytometric analysis (reference value: 95%); format: functional; details: PC-3, 16 h, read-out: Activity
[21] = test system: PC-3; assay: Induction of apoptosis in human PC3 cells assessed as apoptotic cells at 5 uM after 16 hrs by F2N12S and CYTOX AADvanced double staining-based flow cytometric analysis (reference value: 2 to 3%); format: functional
[22] = test system: PC-3; assay: Induction of apoptosis in human PC3 cells assessed as necrotic cells at 5 uM after 16 hrs by F2N12S and CYTOX AADvanced double staining-based flow cytometric analysis (reference value: 2 to 3%); format: functional
[23] = test system: PC-3; assay: Induction of apoptosis in human PC3 cells assessed as viable cells at 10 uM after 16 hrs by F2N12S and CYTOX AADvanced double staining-based flow cytometric analysis (reference value: 95%); format: functional; details: PC-3, 16 h, read-out: Activity
[24] = test system: PC-3; assay: Induction of apoptosis in human PC3 cells assessed as apoptotic cells at 10 uM after 16 hrs by F2N12S and CYTOX AADvanced double staining-based flow cytometric analysis (reference value: 2 to 3%); format: functional
[25] = test system: PC-3; assay: Induction of apoptosis in human PC3 cells assessed as necrotic cells at 10 uM after 16 hrs by F2N12S and CYTOX AADvanced double staining-based flow cytometric analysis (reference value: 2 to 3%); format: functional
[26] = test system: PC-3; assay: Induction of apoptosis in human PC3 cells assessed as viable cells at 20 uM after 16 hrs by F2N12S and CYTOX AADvanced double staining-based flow cytometric analysis (reference value: 95%); format: functional; details: PC-3, 16 h, read-out: Activity
[27] = test system: PC-3; assay: Induction of apoptosis in human PC3 cells assessed as apoptotic cells at 20 uM after 16 hrs by F2N12S and CYTOX AADvanced double staining-based flow cytometric analysis (reference value: 2 to 3%); format: functional
[28] = test system: PC-3; assay: Induction of apoptosis in human PC3 cells assessed as necrotic cells at 20 uM after 16 hrs by F2N12S and CYTOX AADvanced double staining-based flow cytometric analysis (reference value: 2 to 3%); format: functional
[29] = test system: PC-3; assay: Induction of apoptosis in human PC3 cells assessed as viable cells at 30 uM after 16 hrs by F2N12S and CYTOX AADvanced double staining-based flow cytometric analysis (reference value: 95%); format: functional; details: PC-3, 16 h, read-out: Activity
[30] = test system: PC-3; assay: Induction of apoptosis in human PC3 cells assessed as apoptotic cells at 30 uM after 16 hrs by F2N12S and CYTOX AADvanced double staining-based flow cytometric analysis (reference value: 2 to 3%); format: functional
[31] = test system: PC-3; assay: Induction of apoptosis in human PC3 cells assessed as necrotic cells at 30 uM after 16 hrs by F2N12S and CYTOX AADvanced double staining-based flow cytometric analysis (reference value: 2 to 3%); format: functional
[32] = test system: PC-3; assay: Induction of apoptosis in human PC3 cells assessed as viable cells at 50 uM after 16 hrs by F2N12S and CYTOX AADvanced double staining-based flow cytometric analysis (reference value: 95%); format: functional; details: PC-3, 16 h, read-out: Activity
[33] = test system: PC-3; assay: Induction of apoptosis in human PC3 cells assessed as apoptotic cells at 50 uM after 16 hrs by F2N12S and CYTOX AADvanced double staining-based flow cytometric analysis (reference value: 2 to 3%); format: functional
[34] = test system: PC-3; assay: Induction of apoptosis in human PC3 cells assessed as necrotic cells at 50 uM after 16 hrs by F2N12S and CYTOX AADvanced double staining-based flow cytometric analysis (reference value: 2 to 3%); format: functional
[35] = test system: PC-3; assay: Induction of apoptosis in human PC3 cells assessed as viable cells at 100 uM after 16 hrs by F2N12S and CYTOX AADvanced double staining-based flow cytometric analysis (reference value: 95%); format: functional; details: PC-3, 16 h, read-out: Activity
[36] = test system: PC-3; assay: Induction of apoptosis in human PC3 cells assessed as apoptotic cells at 100 uM after 16 hrs by F2N12S and CYTOX AADvanced double staining-based flow cytometric analysis (reference value: 2 to 3%); format: functional
[37] = test system: PC-3; assay: Induction of apoptosis in human PC3 cells assessed as necrotic cells at 100 uM after 16 hrs by F2N12S and CYTOX AADvanced double staining-based flow cytometric analysis (reference value: 2 to 3%); format: functional
[38] = test system: PC-3; assay: Induction of apoptosis in human PC3 cells assessed as apoptotic cells after 16 hrs by F2N12S and CYTOX AADvanced double staining-based flow cytometric analysis; format: functional, cell-based
[39] = Cmax in C57BL/6J mouse prostate at 240 mg/kg, po administered as single dose measured after 6 hrs post administration; format: ADME, organism-based, Prostate gland; set-up: dose 240 mg/kg, route oral

Compound: COc1cc(-c2oc3ccccc3c(=O)c2O)cc(OC)c1OC
- pIC50 [1]: 4.49
- pIC50 [2]: 4.57
- pIC50 [3]: 4.83
- pIC50 [4]: < 4.30
- Activity [5]: 31.2%
- Activity [6]: 33.3%
- Activity [7]: 34.6%
- Activity [8]: 33.8%
- Activity [9]: 12.3%
- Activity [10]: 11.7%
- Activity [11]: 6%
- Activity [12]: 6%
- Activity [13]: 33%
- Activity [14]: 26.6%
- Activity [15]: 33.3%
- Activity [16]: 31.2%
- viability at 1 µM [17]: 90%
- Activity [18]: 6%
- Activity [19]: 2%
- viability at 5 µM [20]: 81%
- Activity [21]: 11%
- Activity [22]: 2%
- viability at 10 µM [23]: 66%
- Activity [24]: 39%
- Activity [25]: 2%
- viability at 20 µM [26]: 47%
- Activity [27]: 50%
- Activity [28]: 3%
- viability at 30 µM [29]: 43%
- Activity [30]: 54%
- Activity [31]: 2%
- viability at 50 µM [32]: 45%
- Activity [33]: 61%
- Activity [34]: 2%
- viability at 100 µM [35]: 24%
- Activity [36]: 73%
- Activity [37]: 3%
- Activity [38]: Dose-dependent effect
- Cmax [39]: 18.4 nM

Compound: CCCCCN(CCCCC)CCCOc1c(-c2cc(OC)c(OC)c(OC)c2)oc2ccccc2c1=O
- pIC50 [1]: 5.24
- pIC50 [2]: 4.91
- pIC50 [3]: 5.29
- pIC50 [4]: 4.83
- Activity [5]: 51.3%
- Activity [6]: 40.8%
- Activity [7]: 52.6%
- Activity [8]: 59.8%
- Activity [9]: 4.5%
- Activity [10]: 6.5%
- Activity [11]: 3.7%
- Activity [12]: 1.9%
- Activity [13]: 28.6%
- Activity [14]: 34.8%
- Activity [15]: 25.4%
- Activity [16]: 26.4%
- viability at 1 µM [17]: 87%
- Activity [18]: 10%
- Activity [19]: 2%
- viability at 5 µM [20]: 46%
- Activity [21]: 51%
- Activity [22]: 3%
- viability at 10 µM [23]: 3%
- Activity [24]: 93%
- Activity [25]: 4%
- viability at 20 µM [26]: 0%
- Activity [27]: 94%
- Activity [28]: 6%
- viability at 30 µM [29]: 0%
- Activity [30]: 92%
- Activity [31]: 8%
- viability at 50 µM [32]: 0%
- Activity [33]: 65%
- Activity [34]: 35%
- viability at 100 µM [35]: 0%
- Activity [36]: 27%
- Activity [37]: 72%
- Activity [38]: Dose-dependent effect
